Assay results from ChEMBL document CHEMBL4017489, “Design, Synthesis, and Evaluation of New Selective NM23-H2 Binders as c-MYC Transcription Inhibitors via Disruption of the NM23-H2/G-Quadruplex Interaction” (J Med Chem, 2017).

What was measured:
[1] = biological target: Nucleoside diphosphate kinase B (Homo sapiens, UniProt P22392, D54A); experiment: Binding affinity to N-terminal NT-647-NHS labeled NM23-H2 D54A mutant (unknown origin) after 30 mins by MST analysis
SiHa [2] = experiment: Cell cycle arrest in human SiHa cells assessed as accumulation at G2/M phase at 2 uM after 3 hrs by propidium iodide staining based flow cytometry (reference value: 39%); format: functional
Method in brief: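 SiHa cells plated 24 h, treated at 2 μM for 3–48 h; fixed in ice-cold 70% ethanol overnight, RNase A 20 μg/mL 37 °C 30 min, PI-stained, flow cytometry at 488 nm; phase percentages quantified; at least three experiments.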

SiHa [3] = experiment: Induction of apoptosis in human SiHa cells assessed as late apoptotic cells at 0.5 uM after 48 hrs by Annexin V-FITC/propidium iodide based flow cytometric analysis (reference value: 0.7 %); format: functional
Mus musculus = experiment: Toxicity in BALB/C nude mouse xenografted with human SiHa cells assessed as discomfort at 2.5 to 5 mg/kg, ip administered daily after 3 weeks; format: organism-based; conditions: in vivo, 504 h
Method in brief: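 SiHa cells implanted in the right armpit of BALB/c nu/nu mice. At approximately 50 mm3, mice randomized (n = 8/group) to vehicle, compound 2.5 or 5.0 mg/kg, or doxorubicin 1.0 mg/kg, given ip daily for 3 weeks. Body weight and signs of pain, distress or discomfort monitored; tumors excised and weighed. Data given as mean ± SEM, t test against vehicle.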

Nucleoside diphosphate kinase B, sequence (P22392 whole entry D54A): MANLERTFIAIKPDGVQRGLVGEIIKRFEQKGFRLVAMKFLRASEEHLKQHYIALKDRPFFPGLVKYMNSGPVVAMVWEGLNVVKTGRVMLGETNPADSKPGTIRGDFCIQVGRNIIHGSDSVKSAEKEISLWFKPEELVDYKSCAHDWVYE

CN(C)CCCNc1cc2nc3n(c(=O)c2cc1F)CC/C3=C\c1ccc(OCc2ccccc2)cc1O
Kd [1]: 4.6 µM | Activity (SiHa [2]): 38% | Activity (SiHa [3]): 5.1% | Activity (Mus musculus): Non-Toxic
